High-throughput results as filed in PubChem BioAssay.
PAFAH1B3 FP inh: blocks human PAF acetylhydrolase 1B catalytic subunit 3; recombinant PAFAH1B3, FP-rhodamine probe, fluorescence polarization; Q15102; 340,000 tested, 0.28% active; inhibition, % at 3.39 µM; AID 492972;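 active = inhibition above the screen-wide average of all tested compounds plus 3 SD, cut at about 25% in these data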
PAFAH2 FP inh: inhibitors of human PAFAH2. Q99487. recombinant PAFAH2, FP-rhodamine activity probe, fluorescence polarization. inhibition, % at 3.39 µM. 340,000 tested, 0.99% active. AID 492956;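 active = inhibition above the mean over all tested compounds plus 3 SD, cut at about 30% in these data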;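 note: inhibitors block probe labeling of enzyme so polarization drops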
PAFAH1B2 FP inh: inhibitors of human PAFAH1B2; P68402; recombinant PAFAH1B2, FP-rhodamine activity probe, fluorescence polarization; inhibition, % at 3.39 µM; 340,000 tested, 1.2% active;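 active = inhibition above the mean of all tested compounds plus 3 SD, cut at about 24% in these data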
Apaf1 inhib: inhibitors of human Apaf-1 apoptosome | AID 489030 | inhibition, % at 20 µM | reconstituted apoptosome caspase-3 activity, DEVD-Rh110 fluorescence | O14727 | 330,000 tested, 0.71% active; active = inhibition of at least 40% at 20 µM
Target sequence (O14727 whole entry, looked up): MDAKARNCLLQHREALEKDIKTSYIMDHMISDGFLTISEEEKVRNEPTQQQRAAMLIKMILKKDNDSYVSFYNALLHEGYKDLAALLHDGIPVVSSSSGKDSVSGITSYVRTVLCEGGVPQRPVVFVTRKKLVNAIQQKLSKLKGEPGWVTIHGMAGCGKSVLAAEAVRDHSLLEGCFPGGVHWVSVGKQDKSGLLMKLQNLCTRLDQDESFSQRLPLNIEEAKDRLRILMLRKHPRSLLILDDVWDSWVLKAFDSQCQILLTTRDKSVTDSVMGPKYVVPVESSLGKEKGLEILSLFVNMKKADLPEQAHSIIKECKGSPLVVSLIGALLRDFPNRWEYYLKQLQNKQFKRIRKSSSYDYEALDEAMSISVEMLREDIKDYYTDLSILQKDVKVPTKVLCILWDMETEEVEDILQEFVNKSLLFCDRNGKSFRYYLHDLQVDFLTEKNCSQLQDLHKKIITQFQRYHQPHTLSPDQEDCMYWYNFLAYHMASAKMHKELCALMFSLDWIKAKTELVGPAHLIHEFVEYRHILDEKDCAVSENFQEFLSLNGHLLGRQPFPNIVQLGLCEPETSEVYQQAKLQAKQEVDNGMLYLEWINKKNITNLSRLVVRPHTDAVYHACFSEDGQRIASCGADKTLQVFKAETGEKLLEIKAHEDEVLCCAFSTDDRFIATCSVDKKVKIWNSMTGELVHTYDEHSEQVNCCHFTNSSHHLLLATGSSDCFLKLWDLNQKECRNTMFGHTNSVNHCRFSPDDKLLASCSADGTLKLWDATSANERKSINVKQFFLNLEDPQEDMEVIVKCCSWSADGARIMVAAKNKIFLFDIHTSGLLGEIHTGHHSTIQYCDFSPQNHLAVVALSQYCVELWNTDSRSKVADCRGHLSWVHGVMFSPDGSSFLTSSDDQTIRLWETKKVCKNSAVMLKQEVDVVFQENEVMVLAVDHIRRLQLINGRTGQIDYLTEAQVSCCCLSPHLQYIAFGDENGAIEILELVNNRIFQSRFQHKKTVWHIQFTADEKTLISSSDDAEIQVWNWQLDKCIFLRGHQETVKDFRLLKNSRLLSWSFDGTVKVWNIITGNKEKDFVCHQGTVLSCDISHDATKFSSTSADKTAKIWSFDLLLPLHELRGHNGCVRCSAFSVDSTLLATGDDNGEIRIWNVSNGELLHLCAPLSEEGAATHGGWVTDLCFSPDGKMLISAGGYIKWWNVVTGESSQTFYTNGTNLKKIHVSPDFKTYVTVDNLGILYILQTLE
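Assay system: Apoptosome proteins | Medium: pH 7.5 Hepes buffer with CHAPS, BSA, DTT | Also added: Cytochrome c and DEVD-Rh110 substrate | Times: 30 min plus 50 min, RT | Detection: Rhodamine 110 fluorescence at Ex 480/Em 540 nm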
TDP2 absorb: blocks human TDP2 phosphodiesterase activity. inhibition, % at 12.8 µM. O95551. AID 720702. recombinant TDP2, T5PNP hydrolysis, p-nitrophenol absorbance 415 nm. 370,000 tested, 0.34% active;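 active = inhibition above the mean of all tested compounds plus 3 SD, set per campaign, cut at about 25% in these data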
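Incubation: 2 h at 37 °C; Test system: recombinant human TDP2; Quantity: enzyme 120 nM; Read-out basis: percent inhibition; Medium: 50 mM Tris-HCl pH 7.5 with Mg2+, KCl, DTT, BSA; Repeats: single replicate; Compound: 12.8 µM single point, 1% DMSO; Signal: epi absorbance; Reagent: 5 mM T5PNP chromogenic substrate; Benchmarks: no-enzyme high, DMSO-plus-enzyme low.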
Apaf-1 inh conf2: Apaf-1 inhibition, single-dose confirmed; shares compounds with Apaf1 inhib; inhibition, % at 20 µM; AID 504614; 1,800 tested, 25% active; reconstituted apoptosome, caspase-3 DEVD-Rh110 fluorescence;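 active = mean inhibition of at least 40% at 20 µM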
Rh110 interf inh: interferes with Rh110 fluorescence, flagging false Apaf-1 inhibitors. 1,800 tested, under 10 active. Rh110 fluorescence interference, quenched caspase reaction. shares compounds with Apaf1 inhib. activation (fluorescence interference), % at 20 µM;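 active = signal rise of 40% or more at 20 µM, treated as a fluorescence artifact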
Fluor interf inh: counter-screen for Apaf-1 inhibitors: fluorescence interference, dose response; fluorescence interference counterscreen, Apaf-1 assay format; 460 tested, under 10 active; IC50, µM; shares compounds with Apaf1 inhib; call rule not given here
Of the large screens only hits and unclear results are named; the others gave an inactive call (follow-up assays come after a bar, where shown). Rows were chosen to be rich in hits. Some 2.3% of all compounds tested hit in one or more screens of this group.

COc1ccc(CN(C)C(=O)c2ccc(OCC(=O)Nc3cccc(C(F)(F)F)c3)c(OC)c2)c(OC)c1	Apaf1 inhib 45 | Apaf-1 inh conf2 inactive | Rh110 interf inh inactive
COc1ccc(CC(=O)N(C)CC(=O)Nc2c(C)cccc2C)cc1S(=O)(=O)N1CCOCC1	Apaf1 inhib 60 | Apaf-1 inh conf2 inactive | Rh110 interf inh inactive
C[C@H](NC(=O)c1ccc(C(C)(C)C)cc1)C(=O)N1CCN(C/C=C/c2ccccc2)CC1	Apaf1 inhib 43 | Apaf-1 inh conf2 inactive | Rh110 interf inh inactive
O=C(NCc1cccs1)C1C2C=CC3(CN(Cc4ccccc4)C(=O)C13)O2 (stereo not drawn)	none (no result: PAFAH1B3 FP inh, PAFAH2 FP inh, PAFAH1B2 FP inh, Apaf1 inhib)
CCCCN1C(=O)N2Cc3ccc(C)cc3C2CS1(=O)=O (stereo not drawn)	none (no result: PAFAH1B3 FP inh, PAFAH2 FP inh, PAFAH1B2 FP inh, Apaf1 inhib)
NC(=O)c1c(N)[nH]c(C(=O)c2ccccc2)c1-c1ccccc1C(F)(F)F	none (no result: PAFAH1B3 FP inh, PAFAH2 FP inh, PAFAH1B2 FP inh, Apaf1 inhib)
O=C1CCC2(CCC(c3ccccc3)CC2)N1CCO (stereo not drawn)	none (no result: PAFAH1B3 FP inh, PAFAH2 FP inh, PAFAH1B2 FP inh, Apaf1 inhib)
CCC(NC(=O)NCc1ccccc1)(C(F)(F)F)C(F)(F)F	none
C[C@@]12CCC=C[C@H]1[C@H](c1ccc3ccccc3c1Br)N(Cc1ccccc1)C2=O	Apaf1 inhib 49 | Apaf-1 inh conf2 50 | Rh110 interf inh inactive | Fluor interf inh inactive
CC(C)(C)c1nnc(NS(=O)(=O)c2cc(Cl)ccc2Cl)s1	none
CCOc1cccc(N(C(=O)C2COc3ccccc3O2)C(C(=O)NC2CCCCC2)c2ccc(O)cc2)c1 (stereo not drawn)	Apaf1 inhib 47 | Apaf-1 inh conf2 inactive | Rh110 interf inh inactive
COCCOc1cc(NCc2ccccc2)c2ncn(C(C)C)c2c1	Apaf1 inhib 68 | Apaf-1 inh conf2 inactive | Rh110 interf inh inactive
CC(=O)Nc1cccc(NC(=S)Nc2cccc3ccccc23)c1	Apaf1 inhib 97 | Apaf-1 inh conf2 inactive | Rh110 interf inh inactive
Cc1ccc(Cc2c(C)c(C#N)c3[nH]c4ccccc4n3c2=O)cc1	none
CC(C)(C)NC(=O)C[C@H]1C[C@H](C(=O)N2CCOCC2)[C@@]2(CCC3CCCC3)c3[nH]c4ccc(Cl)cc4c3CCN2C1=O	Apaf1 inhib 44 (no result: TDP2 absorb) | Apaf-1 inh conf2 inactive | Rh110 interf inh inactive
CCOC(=O)[C@]12CCCC=C1N(Cc1ccc(OC)cc1)C(=O)[C@@H]2CC(=O)NCCCCc1ccccc1	none (no result: PAFAH1B3 FP inh, PAFAH2 FP inh, PAFAH1B2 FP inh, Apaf1 inhib)
Cc1ccccc1SCC(=O)Nc1ccc(N2CCOCC2)cc1	none
Cc1ccc(C(=O)OCC(=O)NCCc2ccccc2)cc1S(=O)(=O)N1CCOCC1	none
CCC(C)[C@H]1CN=C(N)N1CCc1cc(C(F)(F)F)cc(C(F)(F)F)c1 (stereo partly drawn)	Apaf1 inhib 57 | Apaf-1 inh conf2 inactive | Rh110 interf inh inactive
CC(C)(C)C(=O)[C@@H]1[C@@H]2C(=O)N(C3CCCCC3)C(=O)[C@@H]2[C@H]2c3ccccc3C=CN12	Apaf1 inhib 64 | Apaf-1 inh conf2 60 | Rh110 interf inh inactive | Fluor interf inh inactive
CCN(CC(=O)Nc1c(F)cccc1F)C(=O)CNC(=O)c1ccc2c(c1)OCO2	Apaf1 inhib 53 | Apaf-1 inh conf2 inactive | Rh110 interf inh inactive
CCN1/C(=C/C=C/c2sc3ccccc3[n+]2CC)Sc2ccccc21	Apaf1 inhib 90 (no result: TDP2 absorb) | Apaf-1 inh conf2 51 | Rh110 interf inh inactive | Fluor interf inh inactive
CCCCc1ccc(Nc2nc(CCC)cc(=O)[nH]2)cc1	Apaf1 inhib 40 | Apaf-1 inh conf2 inactive | Rh110 interf inh inactive
O=c1c(-c2ccc(Br)cc2)coc2c(CN3CCCCC3)c(O)ccc12	none
O=C(/C=C/c1ccc(-c2ccccc2[N+](=O)[O-])o1)c1ccc(Br)cc1	Apaf1 inhib 49 | Apaf-1 inh conf2 inactive | Rh110 interf inh inactive
O=C1NCC(c2ccccc2)C1C(=O)N/N=C\c1ccc(-c2cccc(Cl)c2Cl)o1 (stereo not drawn)	Apaf1 inhib 40 | Apaf-1 inh conf2 inactive | Rh110 interf inh inactive
CCCCCCCCNS(=O)(=O)/C=C/c1ccc(OC)cc1CNC(=O)OC(C)(C)C	none (no result: PAFAH1B3 FP inh, PAFAH2 FP inh, PAFAH1B2 FP inh, Apaf1 inhib)
Cc1cccc(NC(=O)OC2CC3CC2[C@H]2CCCCN2C3)c1 (stereo partly drawn)	none (no result: PAFAH1B3 FP inh, PAFAH2 FP inh, PAFAH1B2 FP inh, Apaf1 inhib)
COC(=O)[C@]12C[C@H](CC(=O)N3CCC(c4ccccc4)CC3)C(=O)N(Cc3cccc4ccccc34)C1=C[C@H](C(C)C)O[C@@H]2C1CC1	none (no result: PAFAH1B3 FP inh, PAFAH2 FP inh, PAFAH1B2 FP inh, Apaf1 inhib)
Oc1ccccc1/C=N/Nc1cc(N2CCCC2)nc(N2CCCC2)n1	Apaf1 inhib 98 | Apaf-1 inh conf2 100 | Rh110 interf inh inactive | Fluor interf inh inactive
